Test results: ChEMBL document CHEMBL5154931, “Structure-Activity Relationships of 8-Hydroxyquinoline-Derived Mannich Bases with Tertiary Amines Targeting Multidrug-Resistant Cancer” (J Med Chem, 2022)

Columns and labels:
Format in all cases: functional
[1] = Selectivity ratio of IC50 for cytotoxicity against human MES-SA cells assessed as cell growth inhibition to IC50 for cytotoxicity against multidrug resistance human MES-SA/Dx5 cells assessed as cell growth inhibition
[2] = Selectivity ratio of IC50 for cytotoxicity against human A-431 cells assessed as cell growth inhibition to IC50 for cytotoxicity against human A-431 cells expressing ABCB1 assessed as cell growth inhibition
[3] = Selectivity ratio of IC50 for cytotoxicity against human MES-SA cells assessed as cell growth inhibition in presence of P-gp inhibitor Tariquidar to IC50 for cytotoxicity against multidrug resistance human MES-SA/Dx5 cells assessed as cell growth inhibition in presence of P-gp inhibitor Tariquidar
[4] = tested on: MES-SA; assay: Cytotoxicity against human MES-SA cells assessed as cell growth inhibition incubated for 72 hrs in presence of P-gp inhibitor Tariquidar by PrestoBlue reagent based cell viability assay
Method in brief: (§1)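 MES-SA and doxorubicin-selected MES-SA/Dx5 cells in DMEM with 10% FBS, 5 mmol/L glutamine, penicillin/streptomycin; 5000 cells/well attached 24 h, serial compound dilutions for 72 h, with or without 1 μM tariquidar. 5% PrestoBlue added after supernatant removal, 1 h at 37 °C, read ex 555/em 585 nm. Mean IC50 with SD, 2–53 independent assays.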

[5] = tested on: MES-SA; assay: Cytotoxicity against human MES-SA cells assessed as cell growth inhibition incubated for 72 hrs by PrestoBlue reagent based cell viability assay; method in brief: as §1
[6] = tested on: MES-SA/Dx5; assay: Cytotoxicity against multidrug resistance human MES-SA/Dx5 cells assessed as cell growth inhibition incubated for 72 hrs by PrestoBlue reagent based cell viability assay; details: MES-SA/Dx5, 72 h; method in brief: as §1
[7] = tested on: MES-SA/Dx5; assay: Cytotoxicity against multidrug resistance human MES-SA/Dx5 cells assessed as cell growth inhibition incubated for 72 hrs in presence of P-gp inhibitor Tariquidar by PrestoBlue reagent based cell viability assay; details: MES-SA/Dx5, 72 h; method in brief: as §1
[8] = tested on: A-431; assay: Cytotoxicity against human A-431 cells assessed as cell growth inhibition after 72 hrs by PrestoBlue reagent based cell viability assay; details: A-431, 72 h
Method in brief: (§2)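 A431 and retrovirally P-gp (ABCB1)-transduced A431 cells kept in supplemented DMEM; 5000 cells/well attached 24 h, then serial compound dilutions for 72 h. Medium removed, 5% PrestoBlue (resazurin) added, 1 h at 37 °C, fluorescence ex 555/em 585 nm.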

[9] = tested on: A-431; assay: Cytotoxicity against human A-431 cells expressing ABCB1 assessed as cell growth inhibition incubated for 72 hrs by PrestoBlue reagent based cell viability assay; details: A-431, 72 h; method in brief: as §2

| SMILES | Ratio IC50 [1] | Ratio IC50 [2] | Ratio IC50 [3] | also measured |
| --- | --- | --- | --- | --- |
| CN1CCN(C(c2ccccn2)c2cc(Cl)c3cccnc3c2O)CC1 (stereo unspecified) | 1.2 | 2.8 |  |  |
| CN1CCN(C(c2cccnc2)c2ccc3cccnc3c2O)CC1 (stereo unspecified) | 1.5 |  |  |  |
| COCc1cc(CN2CCCC2)c(O)c2ncccc12 |  | 13.1 | 3 |  |
| CCN1CCN(C(c2cccnc2)c2cc(Cl)c3cccnc3c2O)CC1 (stereo unspecified) | 0.9 |  |  |  |
| CN1CCN(Cc2cc(Cl)c3cccnc3c2O)CC1 |  | 2.3 |  |  |
| COCc1cc(CN2CCN(C)CC2)c(O)c2ncccc12 |  | 2.9 |  |  |
| Oc1ccc(CN2CCN(c3ccccc3)CC2)c2cccnc12 | 0.9 |  |  |  |
| Oc1c(CN2CCN(c3ccc(F)cc3)CC2)cc(Cl)c2cccnc12 |  | 1.3 |  |  |
| Oc1c(C(c2ccccn2)N2CCCCC2)cc(Cl)c2cccnc12 (stereo unspecified) |  | 2.1 | 2.5 |  |
| Oc1c(C(c2ccccn2)N2CCOCC2)ccc2cccnc12 (stereo unspecified) | 1.6 |  |  |  |
| CC(C)OCc1cc(CN2CCN(c3ccccc3)CC2)c(O)c2ncccc12 | 4.3 | 3.9 | 1.5 |  |
| Oc1c(CN2CCN(c3ccccn3)CC2)cc(Cl)c2cccnc12 |  | 1.2 |  |  |
| Oc1c(CN2CCN(c3ccccc3)CC2)cc(Cl)c2cccnc12 | 6 | 1.3 |  |  |
| CCCCOCc1cc(CN2CCN(C)CC2)c(O)c2ncccc12 |  | 2.4 |  |  |
| CCN(CC)Cc1ccc2cccnc2c1O |  | 2.7 |  |  |
| Oc1c(CN2CCCC2)ccc2cccnc12 |  | 5.2 |  |  |
| Oc1c(CN2CCCCC2)cc(Cl)c2cccnc12 |  | 3.9 |  |  |
| CC(C)OCc1cc(CN2CCOCC2)c(O)c2ncccc12 |  | 2.5 |  |  |
| CCN1CCN(Cc2ccc(O)c3ncccc23)CC1 | 0.8 |  |  |  |
| Oc1c(C(c2ccncc2)N2CCOCC2)ccc2cccnc12 (stereo unspecified) |  |  | 1.4 |  |
| Oc1ccc(CN2CCCCCC2)c2cccnc12 | 1.2 |  |  |  |
| Oc1c(C(c2cccs2)N2CCOCC2)cc(Cl)c2cccnc12 (stereo unspecified) | 0.6 |  |  |  |
| Oc1c(C(c2ccccn2)N2CCOCC2)cc(Cl)c2cccnc12 (stereo unspecified) | 1.6 |  |  |  |
| Cc1ccc(C(c2cc(Cl)c3cccnc3c2O)N2CCCC2)cc1 (stereo unspecified) | 2.3 |  |  |  |

| SMILES | Ratio IC50 [1] | Ratio IC50 [2] | Ratio IC50 [3] | also measured |
| --- | --- | --- | --- | --- |
| Oc1c(C(c2cccs2)N2CCCCC2)ccc2cccnc12 (stereo unspecified) | 0.8 |  |  |  |
| Oc1c(C(c2cccnc2)N2CCOCC2)cc(Cl)c2cccnc12 (stereo unspecified) | 1.6 |  |  |  |
| CCOCc1cc(CN2CCCC2)c(O)c2ncccc12 |  | 6 | 1.7 |  |
| Cc1ccccc1N1CCN(Cc2ccc(O)c3ncccc23)CC1 |  | 0.7 |  |  |
| CCOCc1cc(CN2CCN(C)CC2)c(O)c2ncccc12 |  | 2.9 | 1.3 |  |
| CN1CCN(C(c2ccncc2)c2ccc3cccnc3c2O)CC1 (stereo unspecified) |  |  | 1.6 |  |
| Oc1c(C(c2ccccn2)N2CCCC2)ccc2cccnc12 (stereo unspecified) |  | 4.4 |  |  |
| CCCOCc1cc(CN2CCN(C)CC2)c(O)c2ncccc12 |  | 3 | 1.7 |  |
| CN1CCN(Cc2ccc3cccnc3c2O)CC1 |  | 2.3 |  |  |
| CCOCc1cc(CN2CCOCC2)c(O)c2ncccc12 | 1.9 | 4.1 |  |  |
| CN1CCN(C(c2cccs2)c2ccc3cccnc3c2O)CC1 (stereo unspecified) | 0.8 |  |  |  |
| Oc1c(CN2CCCC2)cc(Cl)c2cccnc12 |  | 3.8 |  |  |
| Oc1c(C(c2ccncc2)N2CCCC2)ccc2cccnc12 (stereo unspecified) | 1.6 |  |  |  |
| CCCOCc1cc(CN2CCN(c3ccccc3)CC2)c(O)c2ncccc12 |  | 2.4 | 1.7 |  |
| CCOCc1cc(CN2CCN(c3ccccc3)CC2)c(O)c2ncccc12 |  | 3.1 | 1.5 |  |
| COCc1cc(CN2CCOCC2)c(O)c2ncccc12 | 1.7 | 2.8 | 1.1 |  |
| CC1CCN(Cc2cc(COC(C)C)c3cccnc3c2O)CC1 |  | 4.1 |  |  |
| COCc1cc(CN2CCN(c3ccccc3)CC2)c(O)c2ncccc12 | 2.2 | 3.9 |  |  |
| CCN1CCN(C(c2cccnc2)c2ccc3cccnc3c2O)CC1 (stereo unspecified) | 2.1 |  | 1 |  |
| Oc1c(C(c2cccnc2)N2CCCC2)ccc2cccnc12 (stereo unspecified) | 1.8 |  |  |  |
| COCc1cc(CN2CCCCC2)c(O)c2ncccc12 |  | 6.3 | 1.3 |  |
| CCN1CCN(C(c2cccs2)c2ccc3cccnc3c2O)CC1 (stereo unspecified) | 0.6 |  |  |  |
| Oc1c(C(c2ccccc2)N2CCOCC2)ccc2cccnc12 (stereo unspecified) | 1.8 |  |  |  |
| CN1CCN(Cc2cnc3ccccc3c2O)CC1 | 1.99 |  |  |  |

| SMILES | Ratio IC50 [1] | Ratio IC50 [2] | Ratio IC50 [3] | also measured |
| --- | --- | --- | --- | --- |
| Oc1c(C(c2ccncc2)N2CCCCC2)ccc2cccnc12 (stereo unspecified) | 1.9 | 7.8 |  |  |
| CC(C)OCc1cc(CN2CCCCC2)c(O)c2ncccc12 |  | 3.9 | 1.3 |  |
| CC1CCN(Cc2cc(Cl)c3cccnc3c2O)CC1 |  | 6.1 |  |  |
| Oc1ccc(CN2CCOCC2)c2cccnc12 | 0.7 |  |  |  |
| CCCOCc1cc(CN2CCCCC2)c(O)c2ncccc12 |  | 4.6 | 1.5 |  |
| CCN1CCN(C(c2cc(Cl)c3cccnc3c2O)N2CCCC2)CC1 (stereo unspecified) | 2.8 | 1.7 | 1.3 | IC50 ([4]; read-out: pIC50 (converted)): 3310 nM; IC50 ([5]; read-out: pIC50 (converted)): 3.31 µM; IC50 ([6]; read-out: pIC50 (converted)): 1170 nM; IC50 [7]: 2450 nM; IC50 [8]: 8.71 µM; IC50 [9]: 5.13 µM |
| Oc1ccccc1CN1CCNCC1 |  |  |  | IC50 ([5]; read-out: IC50): > 100 µM; IC50 ([6]; read-out: IC50): > 100000 nM |
| Oc1c(CN2CCCCCC2)cc(Cl)c2cccnc12 |  | 2.1 | 1.3 |  |
| Oc1c(CN2CCc3ccccc3C2)ccc2cccnc12 |  | 2 | 1.5 | IC50 ([4]; read-out: IC50): 2590 nM |
| Oc1c(CN2CCCC2)cc(Br)c2cccnc12 | 9.8 | 2.9 | 1.5 | IC50 [7]: 2690 nM |
| COCc1cc(CN2CCC(C)CC2)c(O)c2ncccc12 |  | 6.1 | 1.4 |  |
| Oc1c(CN2CCOCC2)cc(Br)c2cccnc12 | 2.5 | 3.1 | 1.5 |  |
| CCOC(=O)C1CCN(Cc2cc(Cl)c3cccnc3c2O)CC1 |  | 4.1 |  |  |
| CCN1CCN(C(c2ccccn2)c2cc(Cl)c3cccnc3c2O)CC1 (stereo unspecified) | 1.2 |  |  |  |
| CCN(CC)Cc1cc(Cl)c2cccnc2c1O |  | 6.2 |  |  |
| CCOCc1cc(CN2CCCCC2)c(O)c2ncccc12 |  | 6 |  |  |
| Oc1c(C(c2ccccc2)N2CCCCC2)cc(Cl)c2cccnc12 (stereo unspecified) | 1.1 |  |  |  |
| CCOCc1cc(CN2CCC(C)CC2)c(O)c2ncccc12 |  | 5 | 1.5 |  |
| Oc1ccc(CN2CCCC2)c2cccnc12 | 1.5 |  |  |  |
| Oc1c(C(c2ccccn2)N2CCCC2)cc(Cl)c2cccnc12 (stereo unspecified) |  | 3.7 |  |  |
| Oc1c(CN2CCCCC2)cc(Br)c2cccnc12 | 10.8 | 3.2 |  |  |
| Oc1c(CN2CCCCC2)ccc2cccnc12 |  | 4.1 |  |  |
| Oc1cccc2cccnc12 [OXYQUINOLINE] |  |  | 2.3 |  |
